# Compound activity as filed in PubChem BioAssay.
# Compounds with a hit are over-represented: about 8.9% of the library has one in this group of screens.
# Dynein transport – inhibitors of GR-EGFP nuclear translocation, primary screen, dynein cargo transport inhibitor project, imaging, high-content, 3617.4 mouse cells | test concentration mostly 20 µM; stimulated with dexamethasone, 1 µM; stronger effect = lower value | z-score, hits read low | 0.47% of 220,000 active | AID 1381, 2008;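 active = plate z-score of nuclear minus cytoplasmic receptor signal below a set negative limit, without overly bright fluorescence or cell loss, cut at about -3.5 in these data, passing the limit was not always enough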;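 also: z-score of nuclear minus cytoplasmic ring GR-EGFP intensity difference per well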
#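 Buffer or medium – tet-free medium with charcoal-stripped serum · Signal – automated 10x imaging of fixed Hoechst-stained cells · Also added – dexamethasone agonist, 1.0 µM final, for 30 min · Incubation – induction 48 h, compound 1 h, agonist 30 min · Read-out – GR-EGFP nuclear translocation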
# Lmaj promast – Leishmania major promastigote growth inhibition, primary screen; Leishmania major promastigotes, resazurin fluorescence viability; 9% of 200,000 active; inhibition, % at 10 µM; in the data active = inhibition above about 50%;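 also: promastigotes grown with compound for 44 hours at 28 °C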
# b-catenin transl – modulators of beta-catenin nuclear translocation, primary screen, imaging, HeLa cells, immunofluorescence, high-content; nuclear translocation activity, % at 5 µM; 0.3% of 190,000 active; AID 1665, 2009;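 active = nuclear translocation activity above 50% at 5 µM, with a well cell count of 50 or more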;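 also: per-cell ratio of nuclear to cytoplasmic median beta-catenin stain intensity; plate controls were DMSO negative control for no effect and GSK-3 inhibitor IX positive control for full effect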
#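 assay system = human HeLa cells, endogenous beta-catenin | times = compound treatment 24 h, 37°C, 5% CO2 | detection = Anti-beta-catenin immunofluorescence on PFA-fixed, Triton-permeabilized cells, DAPI nuclei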
# HSV augment – enhancers of HSV replication in host cells, fold increase, host cell viability. 0.005% of 220,000 active. maximum fold increase. HSV replication augmentation in cells; in the data active = maximum fold increase above about 1.5; tested in PC3 cells
# MT stabilizer – microtubule stabilizers in HeLa cells, primary screen, imaging, high-content imaging | HeLa tubulin immunostaining HCS, 24 h; share of cells brighter than vehicle mean+2SD | % tubulin-high responders, % at 10 µM | 0.83% of 200,000 active;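 active = plate Z-score above 3 for both tubulin-high and condensed-nucleus cell shares, with cell loss under 80%, at 10 µM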;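 also: anti alpha tubulin signal scored within the nucleus-defined area of each cell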
# * marks the source's active call; other numbers are inactive results; i = inactive; x = no result given.
SMILES,Dynein transport,Lmaj promast,b-catenin transl,HSV augment,MT stabilizer
CCC(C)(C)c1ccc(OCCCC[n+]2ccc(C)cc2)c(C(C)(C)CC)c1,-3.6*,100*,9,i,57
O=C(Nc1nnc(-c2ccc(Cl)s2)o1)C1CC1,-0.72,61*,-2,i,5
O=C(Cn1c(=O)c(=O)n(Cc2ccccc2)c2ccc(Cl)cc21)NCC1CCCO1 (centres undefined),0.13,4,-5,i,3
CCOc1ccc(CCNC(=O)COC(=O)c2cc(OC)cc(OC)c2)cc1OCC,1.1,1,x,i,2
CC(C)[C@H](NC(=O)c1ccc(C(C)(C)C)cc1)C(=O)Nc1nnc(C2CC2)s1,-0.56,84*,x,i,2
C=CCN(C(=O)c1cccc(N2C(=O)C3CC=CC(C)C3C2=O)c1)c1ccccc1 (centres undefined),-0.28,-9,x,i,2
O=C(CCc1ccc(Oc2cc([N+](=O)[O-])cc([N+](=O)[O-])c2)cc1)NC1CCCC1,1.4,99*,2,i,2
COc1ccc(C)cc1NC(=O)c1ccc(S(=O)(=O)N2CCOCC2)cc1,-0.051,-5,-5,i,2
Cc1cc(/C=C(\C#N)C(=O)NCCc2c[nH]c3ccccc23)c(C)n1C,-0.27,-6,-4,i,3
CCc1ccc(-c2cc(C(=O)NCc3ccccn3)c3ccccc3n2)cc1,2.9,97*,0,i,7
Cc1nn(C2CCS(=O)(=O)C2)c(Cl)c1/C=C/C(=O)OCC(=O)N(C)C (centres undefined),0.014,-5,-1,i,3
COc1cc(S(=O)(=O)NC2CCCC2)ccc1Cl,2.9,-4,x,i,4
CNC(=S)NC1CC2CCCC(C1)N2Cc1ccco1 (centres undefined),0.93,8,2,i,4
Cc1ccc(S(=O)(=O)N(Cc2n[nH]c(=S)n2-c2ccccc2)c2cccc(Cl)c2)cc1,-0.51,-3,-1,i,x
COc1cc(OC)c(OC)cc1/C=N/Nc1nc2ccccc2[nH]1,0.11,x,-3,i,x
CC1=CC(=O)c2c(O)ccc(O)c2C1=O,-3.9*,98*,-1,i,4
C=C(C)C1CC=C(C)/C(=N/NC(=O)c2ccc(NC(=O)CCC)cc2)C1 (centres undefined),0.42,100*,-4,i,4
O=C(CN1C(=O)COc2ccccc21)c1cccc(Cl)c1,-0.64,-8,1,i,5
O=C1CCCc2ccccc2N1Cc1ccc(F)cc1,-0.095,-1,-3,i,3
CCOC(=O)c1c(NC(=O)C2COc3ccccc3O2)sc(C(C)=O)c1C (centres undefined),-0.32,4,-1,x,4
O=C(Nc1ncc(Cc2ccccc2Cl)s1)c1ccc(-c2cccc([N+](=O)[O-])c2)o1,0.11,92*,0,i,4
CCN1CCN(CCOCCOc2ccccc2-c2ccccc2)CC1,2.5,93*,1,i,4
COc1ccc(S(=O)(=O)N2c3cc(Cl)ccc3Oc3nc4ccccc4nc32)cc1,0.39,10,-1,i,13
Cc1cnc(CN2CCCC(C(=O)c3ccc4c5c(cccc35)CC4)C2)[nH]1 (centres undefined),1.3,99*,0,i,2
O=C(NC1CCCC1)c1ccc(CN2CCOCC2)cc1,0.74,-5,-3,i,1
SMILES,Dynein transport,Lmaj promast,b-catenin transl,HSV augment,MT stabilizer
COCc1nnc(NC(=O)c2ccc(S(=O)(=O)N(C)C3CCCCC3)cc2)o1,-0.39,-8,-5,i,4
O=[N+]([O-])c1ccccc1S(=O)(=O)N1CCCCC1,-0.19,-2,0,i,3
Cc1ccc2[nH]c3c(c2c1)CN(C(=O)CN1CCN(c2cccc(C)c2C)CC1)CC3,-1.6,66*,x,i,2
CC(=O)N1CCCc2cc(S(=O)(=O)N(CC(C)C)CC(C)C)ccc21,-0.45,85*,0,i,3
OCCNc1c2ccccc2nc2c(F)c(F)c(F)c(F)c12,-1.7,10,56*,x,2
Cc1ccc(C(c2nnnn2CC2CCCO2)N2CCN(C)CC2)cc1 (centres undefined),-0.21,-4,3,i,3
O=C(/C=C/c1cccc(Cl)c1)c1nc2ccccc2[nH]1,-2.7,100*,0,i,4
COC(=O)c1cc2oc3ccccc3c2n1CC(=O)Nc1ccccc1OC,0.0018,83*,x,i,2
Cc1ccc(NC(=O)Nc2ccccc2)cc1[N+](=O)[O-],-0.68,-8,0,i,2
CC(=O)Nc1ccc(NC(=O)C23CC4CC(C2)CC(n2cnc(Br)n2)(C4)C3)cc1,0.24,0,-3,i,6
COc1ccc(C(=O)CN(C(=O)c2ccc(Cl)cc2)N2C(=O)C3CCCCC3C2=O)cc1 (centres undefined),0.34,-6,x,i,1
CSc1ccc(C(=S)N2CCN(C)CC2)cc1,-0.47,94*,-2,i,2
NC(=O)COc1cccc(/C=N/NC(=O)c2ccc(-n3cccc3)cc2)c1,-1.5,x,0,i,x
COc1ccc(C(=O)NC(=S)Nc2cc(C)ccn2)cc1[N+](=O)[O-],0.8,62*,x,i,2
Fc1cc(F)cc(NC(=S)NCCCN2CCOCC2)c1,1,54*,1,i,2
CC(C)NCC(=O)NC12CC3CC(CC(C3)C1)C2,0.38,-6,x,x,3
CCOC(=O)c1[nH]c2ccc(OC)cc2c1NC(=O)CN1CCN(c2ccccn2)CC1,-0.23,16,-4,x,6
CCOC(=O)c1cc2c(=O)n3ccccc3nc2n(C(C)C)c1=NC(=O)c1c(-c2c(F)cccc2Cl)noc1C,0.43,99*,4,i,7
COC(=O)c1ccc2c(=O)n(Cc3ccco3)c(SCC(=O)Nc3cc(C)on3)nc2c1,1,4,-3,i,2
O=C(Nc1cc(Br)ccc1O)c1cnn2c(C(F)F)cc(C3CC3)nc12,0.38,51*,-1,i,2
Cc1cc(C)cc(-n2c(C)cc(C(=O)CSc3nnnn3C)c2C)c1,-0.35,91*,x,i,3
